According to PMC2920599 (Journal of medicinal chemistry, 2010):
Where two headings read alike, the source gives them in different places.

Experiments:
Ovarian = experiment: NCI 60 cell panel, five-concentration assay, ovarian subpanel; format: cell-based; settings: total growth inhibition; 48 h exposure
Breast = experiment: NCI 60 cell panel, five-concentration assay, breast subpanel; format: cell-based; settings: total growth inhibition; 48 h exposure
Leukemia = experiment: NCI 60 cell panel, five-concentration assay, leukemia subpanel; format: cell-based; settings: total growth inhibition; 48 h exposure
NSCLC = experiment: NCI 60 cell panel, five-concentration assay, NSCLC subpanel; format: cell-based; settings: total growth inhibition; 48 h exposure
full NCI 60 cell panel = settings: for GI50: read-out: GI50 MG-MID (mean GI50)
Melanoma = experiment: NCI 60 cell panel, five-concentration assay, melanoma subpanel; format: cell-based; settings: total growth inhibition; 48 h exposure
Prostate = experiment: NCI 60 cell panel, five-concentration assay, prostate subpanel; format: cell-based; settings: total growth inhibition; 48 h exposure
CNS = experiment: NCI 60 cell panel, five-concentration assay, CNS subpanel; format: cell-based; settings: total growth inhibition; 48 h exposure
Colon = experiment: NCI 60 cell panel, five-concentration assay, colon subpanel; format: cell-based; settings: total growth inhibition; 48 h exposure
Renal = experiment: NCI 60 cell panel, five-concentration assay, renal subpanel; format: cell-based; settings: total growth inhibition; 48 h exposure
p53 = experiment: Western blotting of p53 in MCF-7 cells; format: cell-based, human; settings: 5 μM, 20 h
[1] = test system: female athymic nude mouse; settings: in vivo, ip
[2] = test system: MCF-7 breast cancer cells; experiment: Growth and death of MCF-7 cells; format: cell-based, human; settings: 200 nM, viable cells counted daily
In short: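 MCF-7 cells grown in RPMI 1640 with 10% FBS and 2 mM L-glutamine at 37°C, 5% CO2. Plated at 2×10^4 cells/cm2; compound added 24 h later from 10 mmol/L DMSO working solutions, with DMSO-only controls. Cells harvested with 0.11% trypsin/0.02% EDTA and counted; viability by trypan blue exclusion. Treated vs control compared by Student t-test, P<0.05.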

ERK1/2 = experiment: Western blotting of ERK1/2 phosphorylation in MCF-7 cells; format: cell-based, human; settings: 5 μM, 20 h
In short: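 MCF-7 cells treated 20 h, then collected in 20 mM HEPES pH 7.5 with 5 mM DTT, 2 mM EDTA, 0.1% CHAPS, 0.1% Triton X-100 and protease inhibitors, and freeze-thawed twice. Extracts run on SDS-PAGE at 80 μg protein/lane and immunoblotted for total and phosphorylated ERK1/2 and Akt, p53, p21 and β-actin. Blots representative of at least three experiments.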

[3] = calculated panel mean, 48 h exposure

| SMILES | TGI Ovarian (Ovarian) | TGI Breast (Breast) | TGI Leukemia (Leukemia) | TGI NSCLC (NSCLC) | TGI MG-MID (mean TGI) (full NCI 60 cell panel; [3]) | GI50 (full NCI 60 cell panel; [3]) | CC50 (full NCI 60 cell panel; read-out: LC50 MG-MID (mean LC50), calculated panel mean, 48 h exposure) | TGI Melanoma (Melanoma) | TGI Prostate (Prostate) | TGI CNS (CNS) | TGI Colon (Colon) | CC50 (full NCI 60 cell panel) | TGI Renal (Renal) | p53 expression (p53) | maximum tolerated dose (MTD) [1] | effect on MCF-7 cell growth (total cell number) [2] | ERK phosphorylation (ERK1/2) |
| --- | --- | --- | --- | --- | --- | --- | --- | --- | --- | --- | --- | --- | --- | --- | --- | --- | --- |
| COc1cc2c(cc1C)NC(=O)/C2=C/c1c(Cl)n(C)c2cc(C)c(OC)cc12 [Compound 8] | 91.20 µM | 77.62 µM | 60.26 µM | 97.72 µM | 77.62 µM | 24 µM | 91.2 µM | 45.71 µM | 97.72 µM | 87.10 µM | 87.10 µM |  |  |  |  |  |  |
| CN(C)c1ccc2[nH]c(Cl)c(/C=C3/C(=O)Nc4ccc(Cl)cc43)c2c1 [Compound 18] | 11.75 µM | 9.12 µM | 17.78 µM | 10.00 µM | 9.77 µM |  |  | 11.22 µM | 13.49 µM | 5.50 µM | 7.24 µM | 38.9 µM | 8.13 µM |  |  |  |  |
| COc1cc2c(/C=C3/C(=O)Nc4cc(Cl)ccc43)c(Cl)[nH]c2cc1C [Compound 7] | 14.79 µM | 2.63 µM | 4.79 µM | 11.48 µM | 6.61 µM | 0.21 µM |  | 11.48 µM | 5.25 µM | 4.37 µM | 3.55 µM |  | 7.08 µM |  |  |  |  |
| COc1cc2c(/C=C3/C(=O)Nc4ccc(Br)cc43)c(Cl)n(C)c2cc1C [Compound 9] | 13.49 µM | 4.90 µM | 20.89 µM | 9.33 µM | 8.32 µM | 1.66 µM |  | 7.41 µM | 8.91 µM | 7.08 µM | 6.03 µM | 36.3 µM | 6.76 µM |  |  |  |  |
| COc1cc2c(/C=C3/C(=O)Nc4ccc(Br)cc43)c(Cl)[nH]c2cc1C [Compound 4] | 8.13 µM | 10.47 µM | 6.17 µM | 14.13 µM | 9.33 µM |  |  | 9.55 µM | 7.94 µM | 8.91 µM | 6.76 µM | 39.8 µM | 10.96 µM |  |  |  |  |
| COc1cc2c(/C=C3/C(=O)N(C)c4ccccc43)c(Cl)n(C)c2cc1C [Compound 13] | 18.20 µM | 13.18 µM | 4.07 µM | 33.11 µM | 11.48 µM | 0.32 µM |  | 14.13 µM | 10.00 µM | 4.47 µM | 8.51 µM | 77.6 µM | 10.23 µM |  |  |  |  |
| COc1cc2c(cc1C)N(C)C(=O)/C2=C/c1c(Cl)[nH]c2ccccc12 [Compound 16] | 11.75 µM | 8.32 µM | 7.41 µM | 12.30 µM | 10.96 µM | 0.45 µM |  | 18.20 µM | 21.38 µM | 7.59 µM | 9.33 µM |  | 12.88 µM | caused a p53 increase | 100 mg/kg | initially decreased cell proliferation, however after 24 h, the cells recovered and started to grow | decreased ERK phosphorylation |
